Screens deposited in PubChem by several laboratories.
Bfl-1 A1 inh – inhibitors of the anti-apoptotic protein A1, read as caspase activation; MEF A1-2A-BIM cells, Caspase-Glo 3/7 luminescence, 3 h; percent of clofoctol response, vehicle zero; caspase activation, % (no concentration beside the values); 330,000 compounds, 0.066% hits;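 active means over half of replicate activation scores above 10%, or exactly half above 10 with the replicate mean above 10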
NTR1 agonist – activates human neurotensin receptor 1; P30989; NTR1-U2OS beta-arrestin-GFP spot imaging, agonist mode; activation, % at 20 µM; 330,000 compounds, 0.17% hits; AID 493036;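 active means activation at or above 40% of the spot to cytoplasm intensity ratio, with at least 20 cells analyzed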;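 further: 0% = DMSO without peptide and 100% = 100 nM NTR1 peptide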
Granule exo inh – lytic granule exocytosis inhibition. AID 651702. TALL-104 LAMP-1 surface exposure, flow cytometry; cells stimulated with thapsigargin and PMA. inhibition, % at 10 µM. 360,000 compounds, 0.66% hits;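 active means inhibition above about 55%, limit read from the data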
HGIII-sPLA2 inh – Blocks human group III sPLA2 activity; 370,000 compounds, 0.56% hits; inhibition, % at 12.2 µM; AID 743126; QFRET BODIPY PC-A2 liposome hydrolysis, fluorescence; Q9NZ20;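 active means inhibition above mean plus 3 SD of compounds lying within the high and low control bounds, cut at about 19% in these data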;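 further: 0% = median of test compound wells and 100% = no enzyme DMSO wells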
MC4R ag barr – agonists of human melanocortin 4 receptor (MC4R) beta-arrestin; U2OS MC4R beta-arrestin complementation, luminescence; percent of melanotan II response, DMSO zero; activation, % at 8.9 µM; P32245; 360,000 compounds, 0.98% hits;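 active means activation above a per-plate cutoff, the mean activation of sample wells on that plate plus 3 SD, cut at about 8% in these data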
Target sequence (P32245 whole entry, looked up): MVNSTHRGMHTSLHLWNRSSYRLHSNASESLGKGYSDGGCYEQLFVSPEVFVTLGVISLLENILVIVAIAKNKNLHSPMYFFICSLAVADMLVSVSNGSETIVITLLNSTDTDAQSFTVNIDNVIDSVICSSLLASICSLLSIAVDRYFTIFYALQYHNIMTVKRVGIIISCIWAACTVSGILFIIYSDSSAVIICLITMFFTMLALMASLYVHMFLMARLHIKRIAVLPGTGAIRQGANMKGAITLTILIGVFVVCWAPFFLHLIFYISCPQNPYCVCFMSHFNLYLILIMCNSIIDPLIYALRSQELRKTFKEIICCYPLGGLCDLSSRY
MC4R antagonist – human MC4R antagonism in cAMP assay | MC4R-expressing cells, MTII-stimulated cAMP, LANCE TR-FRET | AID 540295 | 360,000 compounds, 0.48% hits | inhibition, % at 6.5 µM;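 active means inhibition above its plate's cutoff, the mean of tested wells on that plate plus 3 SD, cut at about 29% in these data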;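 further: 0% = Melanotan II alone and 100% = Melanotan II plus saturating MCL0020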
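Material – human MC4R-expressing U2OS cells · Repeats – no replicates · Detection – TR-FRET with Eu-cAMP and labeled anti-cAMP, 671 nm · Times – compound 30 min, challenge 1 h, detection 1 h · Compound – single nominal compound dose of 6.5 µM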
MC4R barr conf – human MC4R beta-arrestin agonism confirmation; shares compounds with MC4R ag barr; U2OS MC4R beta-arrestin recruitment, luminescence; scaled DMSO 0%, Melanotan II 100%; activation, % at 8.9 µM; 2,400 compounds, 31% hits; AID 602192;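 active means mean activation across replicates above the hit cutoff set in the earlier primary screen, cut at about 8% in these data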
MOR-DOR barr ag – activates mu-delta opioid heterodimer, MC4R agonist counter-screen; shares compounds with MC4R ag barr; activation, % at 9.2 µM; U2OS PathHunter beta-arrestin, beta-gal luminescence; percent of deltorphin B response, DMSO zero; 2,400 compounds, 5.8% hits;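 active means mean activation across replicates exceeds the hit threshold derived in the earlier primary screen, cut at about 18% in these data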;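 further: 100% = deltorphin B at 0.9 µM final and 0% = DMSO alone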
The depositor's hits bear a star; ? = inconclusive; / = no result given. Most compounds without a hit are left out; they make up all but 2.5% or so of the library.

SMILES	Bfl-1 A1 inh	NTR1 agonist	Granule exo inh	HGIII-sPLA2 inh	MC4R ag barr	MC4R antagonist	MC4R barr conf	MOR-DOR barr ag
Cc1ccc(-c2csc3nc4c5ccccc5c(NCCCN(C)C)nn4c(=O)c23)cc1	0	8	26	-11	13*	0	33*	9
O=C(COC(=O)/C=C/c1cccc(Cl)c1)Nc1ccc(N2CCOCC2)cc1	-1	2	-1	9	9.8*	-3	0	8
O=C(CNS(=O)(=O)c1ccc(Cl)s1)N1CCN(c2ccccn2)CC1	/	/	/	2	/	/	/	/
Cc1cccc(/C=N/NC(=O)c2cc(Br)ccc2OCc2ccccc2)n1	-1	1	36	-1	13*	9	-4	5
CCOC(=O)CCC(NC(=O)c1ccc(NCN2C(=O)c3ccccc3C2=O)cc1)C(=O)OCC (stereo unspecified)	1	-1	-1	6	0	-20	/	/
Cc1cc(C)cc(OCc2ccc(C(=O)N3N=C(C(F)F)CC3(O)C(F)F)o2)c1 (stereo unspecified)	?	6	-1	-12	7	10	/	/
CCN(CC)S(=O)(=O)c1ccc(Oc2ccc(S(=O)(=O)N(CC)CC)cc2)cc1	1	1	-7	2	-2	0	/	/
Cc1ccc(C(C)C)c(OCCNC(=O)c2ccccc2O)c1	1	2	4	-30	13*	4	3	11
Cc1ccc(NC(=O)C(C)c2ccc(-c3ccccc3)c(F)c2)c(C)c1 (stereo unspecified)	0	6	1	-3	9.6*	11	2	5
Cc1cccc2sc(N(CCCN(C)C)C(=O)c3ccc(Cl)s3)nc12	-1	5	-5	-13	11*	0	4	6
CCOc1ccc(-c2cc(C(=O)Nc3cccc(C(F)(F)F)c3)[nH]n2)c(C)c1	/	/	-4	7	11*	4	6	5
Cc1cc(OCC(=O)C(C)(C)C)c2c(C)c(C)c(=O)oc2c1	0	3	25	-6	15*	-5	1	6
Cc1ccc(C2=NN(S(=O)(=O)c3ccccc3)C(c3ccccc3O)C2)cc1 (stereo unspecified)	/	/	-1	-41	12*	11	9.7*	11
CC(C)c1onc(C(=O)NCCc2ccccc2)c1[N+](=O)[O-]	-1	-1	6	4	-2	1	/	/
Cc1ccc2oc(-c3ccc(C)c(NC(=O)Cc4cccs4)c3)nc2c1	-1	0	3	2	0	9	/	/
Nc1nonc1-n1nnc(C(=O)N/N=C/c2ccc(OCc3ccc(F)cc3)cc2)c1COc1ccccc1	2	5	0	-1	19*	20	8	3
CN=Cc1nc(-c2ccccc2)oc1O	-4	-1	-1	6	1	-2	/	/
COC(=O)c1sccc1NC(=O)Nc1ccc(Cl)c(Cl)c1	-20	-1	-6	7	13*	-1	3	6
O=C(Nc1ccc(N2CCCC2)c(Cl)c1)c1ccc([N+](=O)[O-])cc1	0	0	4	11	21*	3	6	9
C[C@@H]1CCCN1c1ccc2c(c1)O[C@@H]1CCN(C1)S2(=O)=O	/	/	/	7	/	/	/	/
O=C(COc1ccc2c(c1)CCC2)NCc1ccc(Cl)cc1	0	0	-2	-4	12*	8	4	7
CCC(=O)NC(=S)Nc1ccc(NC(=O)c2ccc(C)c([N+](=O)[O-])c2)cc1	0	7	-9	2	11*	11	0	7
